# From ChEMBL document CHEMBL4130454, “Anchimerically Activatable Antiviral ProTides” (ACS Med Chem Lett, 2017)
# The source made the active and inactive calls. No cut-off for these calls is given here.
# What was measured:
# dengue virus type 2 [1] = assay: Antiviral activity against Dengue virus 2 prototype 16681 infected in African green monkey Vero cells assessed as inhibition of viral RNA replication at 100 uM after 72 hrs by qPCR method; assay type: functional, organism-based
# Method in brief: (§1)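 Vero cells infected with DENV-2 (moi = 0.2), then treated with 100 μM compound, alone or together with 100 μM TrpGc (HINT1 inhibitor). After 72 h, supernatant RNA was extracted and viral progeny quantified by DENV-2-specific qPCR. Replication is expressed as percentage of the untreated infected control. Mean of four independent experiments.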
# dengue virus type 2 [2] = assay: Antiviral activity against Dengue virus 2 prototype 16681 infected in Vero cells assessed as inhibition of virus induced cytopathic effect by plaque assay; details: prototype 16681, Vero
# dengue virus type 2 [3] = assay: Antiviral activity against Dengue virus 2 prototype 16681 infected in African green monkey Vero cells assessed as inhibition of viral RNA replication at 100 uM after 72 hrs in presence of 100 uM of HINT1 inhibitor […] by qPCR method; assay type: functional, organism-based; method in brief: as §1
# [4] = Cytotoxicity against African green monkey Vero cells assessed as decrease in cell viability after 72 hrs by neutral red dye uptake assay; assay type: cell-based; details: chlorocebus sabaeus
# Method in brief: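 Vero cells were exposed to a range of compound concentrations for 72 h. Viability was read by Neutral Red dye uptake, six replicates.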
# dengue virus type 2 [5] = assay: Antiviral activity against Dengue virus 2 New Guinea assessed as inhibition of virus induced cytopathic effect by neutral red dye uptake assay; assay type: functional, organism-based
# [6] = Drug metabolism assessed as half life for ((2R,3R,4R,5R)-5-(2-amino-6-oxo-1,6-dihydro-9H-purin-9-yl)-3,4-dihydroxy-4-methyltetrahydrofuran-2-yl)methyl hydrogen (2-(1H-indol-3-yl)ethyl)phosphoramidate formation in HEPES buffer at pH 7.4 by RP-HPLC analysis; assay type: physicochemical
# Method in brief: (§2)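 Diester prodrug incubated at 37 °C in 20 mM HEPES buffer, pH 7.4 or pH 2.0. Removal of the 2-(methylthio)ethyl group, giving the monoester phosphoramidate, was followed over time by reversed-phase HPLC. The half-life was derived from the conversion time course.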
# [7] = Drug metabolism assessed as half life for ((2R,3R,4R,5R)-5-(2-amino-6-oxo-1,6-dihydro-9H-purin-9-yl)-3,4-dihydroxy-4-methyltetrahydrofuran-2-yl)methyl hydrogen (2-(1H-indol-3-yl)ethyl)phosphoramidate formation in HEPES buffer at pH 2 by RP-HPLC analysis; assay type: physicochemical; method in brief: as §2
IC50 (dengue virus type 2 [2]) [µM],t1/2 [6] [h],t1/2 [7] [h],SMILES,inhibition (dengue virus type 2 [1]),inhibition (dengue virus type 2 [3]),CC50 at 72 h [4] [µM],EC50 (dengue virus type 2 [5]) [µM]
6.84,,,C[C@@]1(O)[C@H](O)[C@@H](COP(=O)(O)NCCc2c[nH]c3ccccc23)O[C@H]1n1cnc2c(=O)[nH]c(N)nc21,Active,inactive,> 200,
8.14,,,C[C@@]1(O)[C@H](O)[C@@H](CO)O[C@H]1n1cnc2c(=O)[nH]c(N)nc21 [2'-B-METHYL-GUANOSINE],,,> 200,13.6
,,,C[C@@]1(O)[C@H](O)[C@@H](CO)O[C@H]1n1cnc2c(N)ncnc21,,,,4
1.59,4.5,3.78,CSCCOP(=O)(NCCc1c[nH]c2ccccc12)OC[C@H]1O[C@@H](n2cnc3c(=O)[nH]c(N)nc32)[C@](C)(O)[C@@H]1O (some centres undefined),Active,inactive,> 200,
